For data set [1], the system named is primary human CD14+ monocyte-derived M2 macrophages. In words: Macrophage M2 to M1 repolarization. The data set is classed as cell-based. The conditions noted are these: 2, 4, and 6 μmol/L XL092 for 7 days; 5 donors. The essentials: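 CD14+ monocytes (1.0 × 10^6 cells/mL) differentiated 6 days into M2 macrophages, then cryopreserved. Thawed cells seeded at 2.0 × 10^5/well in M2 differentiation medium and exposed to 2, 4 or 6 μmol/L for 7 days at 37°C, 5% CO2, with medium and compound renewed on day 4; triplicate per donor, 5 donors. After Fc block, stained with anti-CD163 and 7-AAD. Viable CD163−/CD163+ ratio expressed as fold change versus DMSO.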

For data set [2] the following is noted: humans; preliminary phase I data (NCT03845166); cited from earlier work.
Data set [3] deals with MET (Homo sapiens, UniProt P08581, DEL964-1010). In words: Inhibition of receptor phosphorylation, ELISA, Hs 746T cells. It counts as cell-based.
The test system of the next data set is SNU-5 tumors. In words: SNU-5 xenograft tumor growth. It counts as in vivo, mice. As to conditions: 14 days, oral. In outline: (§1)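 Human tumour cells inoculated into the rear flank. Mice randomised at mean volumes of ~200 mm3 (Hs 746T), ~120 mm3 (MDA-MB-231), ~100 mm3 (NCI-H441) or ~90 mm3 (SNU-5). Oral gavage once daily with test compound or vehicle. Tumour volume and body weight measured at least twice weekly. […], using mean volumes at extraction and dosing start.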

A further data set concerns the target T1, AXL (Homo sapiens, UniProt P30530).
T1 sequence (P30530 26-894): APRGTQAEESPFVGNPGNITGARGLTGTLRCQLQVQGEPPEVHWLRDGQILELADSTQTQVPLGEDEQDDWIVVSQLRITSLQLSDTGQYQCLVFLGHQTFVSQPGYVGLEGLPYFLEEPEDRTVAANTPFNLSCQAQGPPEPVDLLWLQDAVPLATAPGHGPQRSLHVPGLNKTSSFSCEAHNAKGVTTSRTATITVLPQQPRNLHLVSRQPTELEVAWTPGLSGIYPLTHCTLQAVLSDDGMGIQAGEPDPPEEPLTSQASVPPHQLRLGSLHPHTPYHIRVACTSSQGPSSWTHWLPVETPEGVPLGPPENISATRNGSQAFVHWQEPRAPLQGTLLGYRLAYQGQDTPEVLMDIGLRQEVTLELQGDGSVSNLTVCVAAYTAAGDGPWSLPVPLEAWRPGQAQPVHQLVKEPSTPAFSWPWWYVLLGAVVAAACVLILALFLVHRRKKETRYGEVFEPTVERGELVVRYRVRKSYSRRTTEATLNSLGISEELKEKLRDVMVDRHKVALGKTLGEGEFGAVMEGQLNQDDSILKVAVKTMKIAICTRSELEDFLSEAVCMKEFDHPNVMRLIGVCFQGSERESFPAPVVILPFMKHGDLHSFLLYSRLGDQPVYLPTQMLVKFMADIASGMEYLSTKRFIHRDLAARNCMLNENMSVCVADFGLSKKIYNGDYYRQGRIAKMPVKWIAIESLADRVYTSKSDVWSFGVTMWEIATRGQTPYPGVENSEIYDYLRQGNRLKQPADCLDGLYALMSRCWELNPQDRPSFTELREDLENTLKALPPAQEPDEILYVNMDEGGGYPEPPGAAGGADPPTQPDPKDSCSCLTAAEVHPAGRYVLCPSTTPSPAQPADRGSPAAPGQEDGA
Nature of the data set: AXL phosphorylation in Hs 746T tumors in vivo. Also noted: species or system mice. In outline:
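Hs 746T xenograft mice received single oral doses (30 or 100 mg/kg) or vehicle, n = 6/group. […] Tumour pAXL/AXL ratio reported as mean ± SEM, Mann–Whitney U test. Duration study: 100 mg/kg group sampled every 12 h up to 48 h.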

The next data set deals with NCI-H441 tumors. In words: NCI-H441 xenograft tumor growth. It counts as in vivo, mice. As to conditions: 21 days, oral. The essentials:
as §1

The test system of another data set is Hs 746T tumors. In words: Hs 746T xenograft tumor growth. The data set is classed as in vivo, mice. The conditions noted are these: 12 days, oral. In outline:
as §1

The subject of data set [4] is panel of 405 protein kinases. In words: KinaseProfiler 33P radiometric kinase assay, panel. It counts as biochemical. The essentials:
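Radiometric 33P-phosphoryl transfer assay measuring catalytic activity of recombinant active kinase domains across the profiling panel.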

Data set [5] addresses MET (Homo sapiens, UniProt P08581). Nature of the data set: Inhibition of receptor phosphorylation, ELISA, PC-3 cells/HGF. The data set is classed as cell-based.

Each structure is given as a SMILES string.

On to `CNC(=O)c1cc2c(Oc3ccc(NC(=O)C4(C(=O)Nc5ccc(F)cc5)CC4)cc3)ccnc2cc1OC` [XL092], for which the “M1 (CD163-negative) to M2 (CD163-positive) ratio” value in data set [1] is on record as “dose-dependent increases”. Also, the half-life entry in data set [2] is “approximately 24 hours”. The concentration for half-maximal inhibition (IC50) against MET [3] stood at 25.4 ± 1.32 nM; against MET [5], 11.9 ± 1.55 nM. For the same compound, the Tumor growth inhibition came to 54.2% in the data set on SNU-5 tumors (3 mg/kg/day); 94.7% with SNU-5 tumors (10 mg/kg/day); 68.3% in the data set on NCI-H441 tumors (1 mg/kg/day); 10.1% in the data set with Hs 746T tumors (1 mg/kg/day); 35.6% with Hs 746T tumors (3 mg/kg/day); 70.2% in the data set with Hs 746T tumors (10 mg/kg/day). In addition, the Tumor growth inhibition in the data set with Hs 746T tumors (30 mg/kg/day) came out at 94.9%. Moreover, the “duration of inhibition of AXL phosphorylation” value at AXL (Hs 746T model, single dose of 100 mg/kg) is “approximately 24 hours”. Also, on AXL (Hs 746T xenograft, single oral doses 30 or 100 mg/kg, P < 0.01), the “tumor AXL phosphorylation relative to vehicle” value is on record as “significant decrease”. The “Tumor regression (%)” value is 5.6% with NCI-H441 tumors (3 mg/kg/day), 67.7% with NCI-H441 tumors (10 mg/kg/day), 72.1% in the data set on NCI-H441 tumors (30 mg/kg/day) and 86.1% with NCI-H441 tumors (60 mg/kg/day). For the same compound, the “activity against serine or threonine kinases” value in data set [4] (kinase profiling) is “No activity”. Further, in data set [4] (single concentration of 1 μmol/L, panel of 405 protein kinases), the “inhibition of additional RTKs and TKs” value was no less than 70%.

What is called IC50 is the point on the concentration scale where inhibition reaches its midpoint.
